Assay results reported in ChEMBL document CHEMBL4196145, “Antitumor Activity of Diterpenoids from Jatropha gossypiifolia: Cell Cycle Arrest and Apoptosis-Inducing Activity in RKO Colon Cancer Cells” (J Nat Prod, 2018).
pIC50: −log10 of the molar value. Activity calls are given as the source filed them. The calls are words filed in the database; no cut-off is given here.

Experiments:
LoVo = assay: Growth inhibition of human LoVo cells after 48 hrs by CCK-8 assay; assay type: functional, cell-based
RKO [1] = assay: Growth inhibition of human RKO cells after 48 hrs by CCK-8 assay; assay type: functional, cell-based
How it was run: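 CCK-8 (WST-8) was then added for 1 h at 37 °C and optical density read at 450 nm. Survival was expressed relative to untreated control wells and IC50 calculated. Three independent experiments.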

RKO [2] = assay: Cell cycle arrest in human RKO cells assessed as accumulation at G1 phase at 20.4 uM after 24 hrs by propidium iodide staining based flow cytometry (reference value: 51.13%); assay type: functional
RKO [3] = assay: Induction of apoptosis in human RKO cells assessed as early apoptotic cells at 20.4 uM after 24 hrs by annexin V-FITC/propidium iodide staining based flow cytometry (reference value: 1.98%); assay type: functional
RKO [4] = assay: Induction of apoptosis in human RKO cells assessed as necrotic cells at 20.4 uM after 24 hrs by annexin V-FITC/propidium iodide staining based flow cytometry (reference value: 0.035%); assay type: functional
RKO [5] = assay: Cell cycle arrest in human RKO cells assessed as accumulation at G2/M phase at 20.4 uM after 24 hrs by propidium iodide staining based flow cytometry (reference value: 10.97%); assay type: functional
RKO [6] = assay: Cell cycle arrest in human RKO cells assessed as accumulation at G2/M phase at 10.2 uM after 24 hrs by propidium iodide staining based flow cytometry (reference value: 10.97%); assay type: functional
RKO [7] = assay: Induction of apoptosis in human RKO cells assessed as viable cells at 20.4 uM after 24 hrs by annexin V-FITC/propidium iodide staining based flow cytometry (reference value: 94.1%); assay type: functional; conditions: read-out: Activity
RKO [8] = assay: Cell cycle arrest in human RKO cells assessed as accumulation at S phase at 10.2 uM after 24 hrs by propidium iodide staining based flow cytometry (reference value: 37.89%); assay type: functional
RKO [9] = assay: Cell cycle arrest in human RKO cells assessed as accumulation at G1 phase at 10.2 uM after 24 hrs by propidium iodide staining based flow cytometry (reference value: 51.13%); assay type: functional
RKO [10] = assay: Induction of apoptosis in human RKO cells assessed as late apoptotic cells at 10.2 uM after 24 hrs by annexin V-FITC/propidium iodide staining based flow cytometry (reference value: 3.91%); assay type: functional
RKO [11] = assay: Induction of apoptosis in human RKO cells assessed as late apoptotic cells at 20.4 uM after 24 hrs by annexin V-FITC/propidium iodide staining based flow cytometry (reference value: 3.91%); assay type: functional
RKO [12] = assay: Induction of apoptosis in human RKO cells assessed as viable cells at 10.2 uM after 24 hrs by annexin V-FITC/propidium iodide staining based flow cytometry (reference value: 94.1%); assay type: functional; conditions: read-out: Activity
RKO [13] = assay: Cell cycle arrest in human RKO cells assessed as accumulation at S phase at 20.4 uM after 24 hrs by propidium iodide staining based flow cytometry (reference value: 37.89%); assay type: functional
RKO [14] = assay: Induction of apoptosis in human RKO cells assessed as necrotic cells at 10.2 uM after 24 hrs by annexin V-FITC/propidium iodide staining based flow cytometry (reference value: 0.035%); assay type: functional
RKO [15] = assay: Induction of apoptosis in human RKO cells assessed as early apoptotic cells at 10.2 uM after 24 hrs by annexin V-FITC/propidium iodide staining based flow cytometry (reference value: 1.98%); assay type: functional
RKO [16] = assay: Induction of apoptosis in human RKO cells assessed as necrotic cells at 2.6 uM after 24 hrs by annexin V-FITC/propidium iodide staining based flow cytometry (reference value: 0.035%); assay type: functional
How it was run: (§1)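 Annexin V-FITC/PI kit assay. RKO cells were treated for 24 h at 37 °C with compound, DMSO or 5-FU, collected and washed twice with PBS. They were resuspended in binding buffer and stained with annexin V-FITC and PI for 20 min at 37 °C in the dark. Flow cytometry was run immediately, with viable, early/late apoptotic and necrotic fractions read.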

RKO [17] = assay: Induction of apoptosis in human RKO cells assessed as nuclear fragmentation at 2.6 to 5.2 uM after 24 hrs by DAPI staining based fluorescence microscopy; assay type: functional, cell-based
RKO [18] = assay: Induction of apoptosis in human RKO cells assessed as late apoptotic cells at 2.6 uM after 24 hrs by annexin V-FITC/propidium iodide staining based flow cytometry (reference value: 3.91%); assay type: functional; how it was run: as §1
RKO [19] = assay: Induction of apoptosis in human RKO cells at 5.2 uM after 24 hrs by DAPI staining based fluorescence microscopy; assay type: functional, cell-based
RKO [20] = assay: Induction of apoptosis in human RKO cells assessed as viable cells at 2.6 uM after 24 hrs by annexin V-FITC/propidium iodide staining based flow cytometry (reference value: 94.1%); assay type: functional; conditions: read-out: Activity; how it was run: as §1
RKO [21] = assay: Induction of apoptosis in human RKO cells assessed as necrotic cells at 5.2 uM after 24 hrs by annexin V-FITC/propidium iodide staining based flow cytometry (reference value: 0.035%); assay type: functional; how it was run: as §1
RKO [22] = assay: Induction of apoptosis in human RKO cells assessed as nuclear condensation at 2.6 to 5.2 uM after 24 hrs by DAPI staining based fluorescence microscopy; assay type: functional, cell-based
RKO [23] = assay: Cell cycle arrest in human RKO cells assessed as accumulation at S phase at 2.6 uM after 24 hrs by propidium iodide staining based flow cytometry (reference value: 37.89%); assay type: functional
RKO [24] = assay: Cell cycle arrest in human RKO cells assessed as accumulation at G2/M phase at 2.6 uM after 24 hrs by propidium iodide staining based flow cytometry (reference value: 10.97%); assay type: functional
RKO [25] = assay: Cell cycle arrest in human RKO cells assessed as accumulation at G1 phase at 5.2 uM after 24 hrs by propidium iodide staining based flow cytometry (reference value: 51.13%); assay type: functional
RKO [26] = assay: Induction of apoptosis in human RKO cells assessed as viable cells at 5.2 uM after 24 hrs by annexin V-FITC/propidium iodide staining based flow cytometry (reference value: 94.1%); assay type: functional; conditions: read-out: Activity; how it was run: as §1
RKO [27] = assay: Induction of apoptosis in human RKO cells assessed as early apoptotic cells at 2.6 uM after 24 hrs by annexin V-FITC/propidium iodide staining based flow cytometry (reference value: 1.98%); assay type: functional; how it was run: as §1
RKO [28] = assay: Cell cycle arrest in human RKO cells assessed as accumulation at G1 phase at 2.6 uM after 24 hrs by propidium iodide staining based flow cytometry (reference value: 51.13%); assay type: functional
RKO [29] = assay: Cell cycle arrest in human RKO cells assessed as accumulation at G2/M phase at 5.2 uM after 24 hrs by propidium iodide staining based flow cytometry (reference value: 10.97%); assay type: functional
RKO [30] = assay: Antimigratory activity against human RKO cells at 2.6 to 5.2 uM after 48 hrs by wound healing based inverted microscopy; assay type: functional, cell-based
How it was run: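 Scratch-wound assay. RKO monolayers above 90% confluence were scratched with a sterile pipette tip and debris rinsed off with PBS. Cells were then kept in MEM with 2% FBS at 37 °C with compound, DMSO vehicle or 5-FU. Wounds were photographed by inverted microscopy at 0 and 48 h, and scratch area was compared with the original wound.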

RKO [31] = assay: Induction of apoptosis in human RKO cells assessed as late apoptotic cells at 5.2 uM after 24 hrs by annexin V-FITC/propidium iodide staining based flow cytometry (reference value: 3.91%); assay type: functional; how it was run: as §1
RKO [32] = assay: Induction of apoptosis in human RKO cells after 24 hrs by annexin V-FITC/propidium iodide staining based flow cytometry; assay type: functional, cell-based; how it was run: as §1
RKO [33] = assay: Induction of apoptosis in human RKO cells assessed as early apoptotic cells at 5.2 uM after 24 hrs by annexin V-FITC/propidium iodide staining based flow cytometry (reference value: 1.98%); assay type: functional; how it was run: as §1
RKO [34] = assay: Cell cycle arrest in human RKO cells assessed as accumulation at S phase at 5.2 uM after 24 hrs by propidium iodide staining based flow cytometry (reference value: 37.89%); assay type: functional

C/C1=C/C2=C(C[C@H](C)C2)C(=O)[C@@]2(C)C(=O)CC(C)(C)[C@@H]2CC1=O
growth inhibition (GI) (LoVo): inactive | growth inhibition (GI) (RKO [1]): inactive

O=c1[nH]cc(F)c(=O)[nH]1 [FLUOROURACIL]
Activity (RKO [2]): 66.4% | Activity (RKO [3]): 11.6% | Activity (RKO [4]): 0.065% | Activity (RKO [5]): 21.48% | pIC50 (LoVo): 4.94 | Activity (RKO [6]): 21.47% | viability at 20.4 µM (RKO [7]): 51.7% | Activity (RKO [8]): 15.97% | Activity (RKO [9]): 62.56% | Activity (RKO [10]): 20.8% | Activity (RKO [11]): 36.7% | viability at 10.2 µM (RKO [12]): 69.2% | Activity (RKO [13]): 12.12% | Activity (RKO [14]): 0.289% | pIC50 (RKO [1]): 4.99 | Activity (RKO [15]): 9.75%

C=C1CC[C@H]2[C@@H](c3c(C)c(O)c4c(c31)C(=O)[C@@H](C)C4)C2(C)C
growth inhibition (GI) (LoVo): inactive | growth inhibition (GI) (RKO [1]): inactive

CC(=O)O[C@H]1/C2=C/[C@@H](C)C(=O)C[C@H]3[C@@H](C[C@@H](C)C(=O)[C@H]2C[C@H]1C)C3(C)C
growth inhibition (GI) (LoVo): inactive | growth inhibition (GI) (RKO [1]): inactive

C=C(C)[C@@H]1/C=C/[C@@H](C)C(=O)[C@H]2C[C@@H](C)[C@@H](OC(C)=O)/C2=C/[C@@H](C)C(=O)C1
growth inhibition (GI) (LoVo): inactive | growth inhibition (GI) (RKO [1]): inactive

C/C1=C/C2=C(C[C@@H](C)C2)C(=O)[C@@]2(C)C(=O)CC(C)(C)[C@@H]2CC1=O
growth inhibition (GI) (LoVo): inactive | growth inhibition (GI) (RKO [1]): inactive

C=C(C)[C@@H]1/C=C/[C@@H](C)C(=O)[C@H]2C[C@@H](C)[C@@H](OC(C)=O)[C@H]2/C=C(/C)C(=O)C1
growth inhibition (GI) (LoVo): inactive | growth inhibition (GI) (RKO [1]): inactive

C=C(C)[C@@H]1/C=C/[C@@H](C)C(=O)[C@H]2C[C@@H](C)[C@@H](OC(C)=O)/C2=C/[C@](C)(O)C(=O)C1
growth inhibition (GI) (LoVo): inactive | growth inhibition (GI) (RKO [1]): inactive

C=C1CC[C@@H](C(=C)C)[C@@H]2C=C(C)C(=O)C3=C(C(=O)[C@@H](C)[C@H]3O)[C@@H]12
Activity (RKO [16]): 0.404% | Activity (RKO [17]): Active | pIC50 (LoVo): 4.84 | Activity (RKO [18]): 27.6% | Activity (RKO [19]): Active | viability at 2.6 µM (RKO [20]): 59.9% | Activity (RKO [21]): 0.811% | Activity (RKO [22]): Active | Activity (RKO [23]): 37.68% | Activity (RKO [24]): 18.3% | Activity (RKO [25]): 36.06% | viability at 5.2 µM (RKO [26]): 9.5% | Activity (RKO [27]): 12.1% | Activity (RKO [28]): 44.03% | Activity (RKO [29]): 25.76% | Activity (RKO [30]): Active | Activity (RKO [31]): 68.2% | Activity (RKO [32]): Dose-dependent effect | Activity (RKO [33]): 21.5% | pIC50 (RKO [1]): 5.59 | Activity (RKO [34]): 38.18%

CC1=C2CC(C)(C)/C=C/C(=O)/C(C)=C\C3=C[C@H](C)C[C@]3(O2)C1=O [JATROPHONE]
pIC50 (LoVo): 4.73 | pIC50 (RKO [1]): 5.10

C=C1CC[C@H]2[C@@H](c3c(C)c(O)c4c(c31)C(=O)[C@H](C)C4)C2(C)C
growth inhibition (GI) (LoVo): inactive | growth inhibition (GI) (RKO [1]): inactive

CC(=O)O[C@H]1C2=C[C@@H](C)C(=O)[C@H]3[C@H]4[C@@H](C[C@@H](C)[C@]3(O)[C@H]2C[C@H]1C)C4(C)C
growth inhibition (GI) (LoVo): inactive | growth inhibition (GI) (RKO [1]): inactive

C/C1=C/[C@]23O[C@H]2[C@H](C)CC3C(=O)[C@]2(C)C(=O)CC(C)(C)[C@H]2CC1=O (stereo not given in full)
growth inhibition (GI) (LoVo): inactive | growth inhibition (GI) (RKO [1]): inactive

C=C(C)[C@@H]1/C=C/[C@@H](C)C(=O)[C@H]2C[C@@H](C)[C@@H](O)/C2=C/[C@@H](C)C(=O)C1
growth inhibition (GI) (LoVo): inactive | growth inhibition (GI) (RKO [1]): inactive

CC(=O)O[C@H]1/C2=C/[C@@H](C)C(=O)C[C@H]3[C@@H](/C=C(\C)C(=O)[C@H]2C[C@H]1C)C3(C)C
growth inhibition (GI) (LoVo): inactive | growth inhibition (GI) (RKO [1]): inactive

CC(=O)O[C@H]1/C2=C/[C@@H](C)C(=O)C[C@H]3[C@@H](/C=C(\C)C(=O)[C@@]2(O)C[C@H]1C)C3(C)C
growth inhibition (GI) (LoVo): inactive | growth inhibition (GI) (RKO [1]): inactive
